pIC50: −log10 of the molar value.
What was measured:
MDA-N = assay: Concentration of compound that cause 50% cytotoxicity of MDA-N breast cancer cell line; format: functional; conditions: Homo sapiens, read-out: Log LC50 (the source's name) (converted)
Summary of the method: (§1)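 NCI 60-cell-line panel screen. Each line was seeded in 96-well plates at a density set by its growth characteristics and incubated drug-free for 24 h. Test agents were then added at five 10-fold dilutions, with a top concentration of 100 μM.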

MDA-MB-231 = assay: Concentration of compound that cause 50% cytotoxicity of MDA-MB-231/ATCC breast cancer cell line; format: functional; conditions: Homo sapiens, read-out: Log LC50 (the source's name) (converted); summary of the method: as §1
Malme-3M = assay: Concentration of compound that cause 50% cytotoxicity of MALME -3M melanoma cell line; format: functional; conditions: Homo sapiens, read-out: Log LC50 (the source's name) (converted); summary of the method: as §1
MCF7 [1] = assay: Inhibitory activity against MCF-7 mammary carcinoma cell line; format: functional, cell-based; conditions: Homo sapiens
Summary of the method: (§2)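 Cells grown in RPMI 1640 with 2 mM L-glutamine and 10% fetal calf serum, 37 °C, 5% CO2. Seeded at 5 × 10³ per well, 24 h adherence, then drug 0.1 nM–100 μM final (n = 8; DMSO stocks, dilutions in medium) for 72 h.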

[2] = Inhibitory activity against MDA-468 mammary carcinoma cell line; format: functional, cell-based, Homo sapiens; conditions: mda-mb-468; summary of the method: as §2
MOLT-4 = assay: Concentration of compound that cause 50% cytotoxicity of MOLT-4 leukemia cell line; format: functional; conditions: Homo sapiens, read-out: LC50 (the source's name); summary of the method: as §1
MCF7 [3] = assay: Concentration of compound that cause 50% cytotoxicity of MCF-7 breast cancer cell line; format: functional; conditions: Homo sapiens, read-out: Log LC50 (the source's name) (converted); summary of the method: as §1
OVCAR-8 = assay: Concentration of compound that cause 50% cytotoxicity of OVCAR-8 ovarian cancer cell line; format: functional; conditions: Homo sapiens, read-out: Log LC50 (the source's name) (converted); summary of the method: as §1
NCI-H226 = assay: Concentration of compound that cause 50% cytotoxicity of NCI-H226 non small cell lung cancer cell line; format: functional; conditions: Homo sapiens, read-out: Log LC50 (the source's name) (converted); summary of the method: as §1
NCI/ADR-RES = assay: Concentration of compound that cause 50% cytotoxicity of NCI/ADR-RES breast cancer cell line; format: functional; conditions: Homo sapiens, read-out: LC50 (the source's name); summary of the method: as §1
NCI-H322M = assay: Concentration of compound that cause 50% cytotoxicity of NCI-H322M non small cell lung cancer cell line; format: functional; conditions: Homo sapiens, read-out: Log LC50 (the source's name) (converted); summary of the method: as §1
OVCAR-4 = assay: Concentration of compound that cause 50% cytotoxicity of OVCAR-4 ovarian cancer cell line; format: functional; conditions: Homo sapiens, read-out: Log LC50 (the source's name) (converted); summary of the method: as §1
NCI-H23 = assay: Concentration of compound that cause 50% cytotoxicity of NCI-H23 non small cell lung cancer cell line; format: functional; conditions: Homo sapiens, read-out: Log LC50 (the source's name) (converted); summary of the method: as §1
OVCAR-3 = assay: Concentration of compound that cause 50% cytotoxicity of OVCAR-3 ovarian cancer cell line; format: functional; conditions: Homo sapiens, read-out: Log LC50 (the source's name) (converted); summary of the method: as §1
OVCAR-5 = assay: Concentration of compound that cause 50% cytotoxicity of OVCAR-5 ovarian cancer cell line; format: functional; conditions: Homo sapiens, read-out: Log LC50 (the source's name) (converted); summary of the method: as §1
RXF 393 = assay: Concentration of compound that cause 50% cytotoxicity of RXF393 renal cancer cell line; format: functional; conditions: Homo sapiens, read-out: Log LC50 (the source's name) (converted); summary of the method: as §1
SK-MEL-2 = assay: Concentration of compound that cause 50% cytotoxicity of SK-MEL-2 melanoma cell line; format: functional; conditions: Homo sapiens, read-out: Log LC50 (the source's name) (converted); summary of the method: as §1
SNB-75 = assay: Concentration of compound that cause 50% cytotoxicity of SNB-75 CNS cancer cell line; format: functional; conditions: Homo sapiens, read-out: Log LC50 (the source's name) (converted); summary of the method: as §1
SR = assay: Concentration of compound that cause 50% cytotoxicity of SR leukemia cell line; format: functional; conditions: Homo sapiens, read-out: LC50 (the source's name); summary of the method: as §1
SN12C = assay: Concentration of compound that cause 50% cytotoxicity of SN12C renal cancer cell line; format: functional; conditions: Homo sapiens, read-out: Log LC50 (the source's name) (converted); summary of the method: as §1
SK-MEL-5 = assay: Concentration of compound that cause 50% cytotoxicity of SK-MEL-5 melanoma cell line; format: functional; conditions: Homo sapiens, read-out: Log LC50 (the source's name) (converted); summary of the method: as §1
SK-OV-3 = assay: Concentration of compound that cause 50% cytotoxicity of SK-OV-3 ovarian cancer cell line; format: functional; conditions: Homo sapiens, read-out: Log LC50 (the source's name) (converted); summary of the method: as §1
SF-268 = assay: Concentration of compound that cause 50% cytotoxicity of SF-268 CNS cancer cell line; format: functional; conditions: Homo sapiens, read-out: Log LC50 (the source's name) (converted); summary of the method: as §1
SW-620 = assay: Concentration of compound that cause 50% cytotoxicity of SW-620 colon cancer cell line; format: functional; conditions: Homo sapiens, read-out: LC50 (the source's name); summary of the method: as §1
SF-295 = assay: Concentration of compound that cause 50% cytotoxicity of SF-295 CNS cancer cell line; format: functional; conditions: Homo sapiens, read-out: Log LC50 (the source's name) (converted); summary of the method: as §1
SK-MEL-28 = assay: Concentration of compound that cause 50% cytotoxicity of SK-MEL-28 melanoma cell line; format: functional; conditions: Homo sapiens, read-out: Log LC50 (the source's name) (converted); summary of the method: as §1
UO-31 = assay: Concentration of compound that cause 50% cytotoxicity of UO-31 renal cancer cell line; format: functional; conditions: Homo sapiens, read-out: Log LC50 (the source's name) (converted)
UACC-257 = assay: Concentration of compound that cause 50% cytotoxicity of UACC-257 melanoma cell line; format: functional; conditions: Homo sapiens, read-out: Log LC50 (the source's name) (converted)
UACC-62 = assay: Concentration of compound that cause 50% cytotoxicity of UACC-62 melanoma cell line; format: functional; conditions: Homo sapiens, read-out: Log LC50 (the source's name) (converted)
U-251 = assay: Concentration of compound that cause 50% cytotoxicity of U251 CNS cancer cell line; format: functional; conditions: Homo sapiens, read-out: Log LC50 (the source's name) (converted); summary of the method: as §1
IGROV-1 = assay: Concentration of compound that cause 50% cytotoxicity of IGROV1 ovarian cancer cell line; format: functional; conditions: Homo sapiens, read-out: Log LC50 (the source's name) (converted); summary of the method: as §1
NCI-H460 = assay: Concentration of compound that cause 50% cytotoxicity of NCI-H460 non small cell lung cancer cell line; format: functional; conditions: Homo sapiens, read-out: Log LC50 (the source's name) (converted); summary of the method: as §1

O=C1C=CC(O)(c2nc3ccccc3s2)C=C1
CC50 (MDA-N): 1 µM
CC50 (MDA-MB-231): 5.75 µM
CC50 (Malme-3M): 2.34 µM
pIC50 (MCF7 [1]): 6.46
pIC50 [2]: 6.10
CC50 (MOLT-4): > 4 µM
CC50 (MCF7 [3]): 4.07 µM
CC50 (OVCAR-8): 5.01 µM
CC50 (NCI-H226): 23.4 µM
CC50 (NCI/ADR-RES): > 4 µM
CC50 (NCI-H322M): 23.4 µM
CC50 (OVCAR-4): 3.8 µM
CC50 (NCI-H23): 5.13 µM
CC50 (OVCAR-3): 2.88 µM
CC50 (OVCAR-5): 1.86 µM
CC50 (RXF 393): 0.575 µM
CC50 (SK-MEL-2): 7.08 µM
CC50 (SNB-75): 4.68 µM
CC50 (SR): > 4 µM
CC50 (SN12C): 1.45 µM
CC50 (SK-MEL-5): 24 µM
CC50 (SK-OV-3): 38 µM
CC50 (SF-268): 6.31 µM
CC50 (SW-620): > 4 µM
CC50 (SF-295): 4.68 µM
CC50 (SK-MEL-28): 2.51 µM
CC50 (UO-31): 0.955 µM
CC50 (UACC-257): 9.77 µM
CC50 (UACC-62): 5.75 µM
CC50 (U-251): 2.57 µM
CC50 (IGROV-1): 5.37 µM
CC50 (NCI-H460): 44.7 µM

— ChEMBL document CHEMBL1145965, “4-Substituted 4-hydroxycyclohexa-2,5-dien-1-ones with selective activities against colon and renal cancer cell lines” (J Med Chem, 2003)
